High-throughput results as filed in PubChem BioAssay.
E-selectin induc – E-selectin induction in HUVECs, primary screen, imaging, HUVEC, immunofluorescence imaging, single point; P16581; normalized: neutral wells 0, TNF-alpha wells 100; activation, % at 7.58 µM; 260,000 compounds, 0.37% hits; AID 686992, 2013;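 active = mean E-selectin-positive cell signal at least 10% of the positive control, reached in at least 60% of replicates, without over 20% cell loss; inconclusive = no rule given, readout overlaps actives, possibly toxicity-flagged; inactive = the rest, including those meeting only one limit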
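Test system: HUVEC; input: 3,000 HUVEC/well; measured by: immunofluorescence imaging; read-out: % PE-positive cells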
DENV2 CPE – inhibitors of DENV2 cytopathic effect, primary screen, cell-based, plate reader, single concentration; DENV2-infected cells, cytopathic effect rescue; CPE inhibition, % at 9.99 µM; 350,000 compounds, 1.7% hits; in the data active = CPE inhibition above about 20%, passing the limit was not always enough; inconclusive = no clear call, values can overlap the other calls; tested in BHK-21 cells;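 note: 0% = median of neutral control wells and 100% = median of positive control wells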
SIRT5 block – SIRT5 desuccinylase inhibitors, primary screen, biochemical, fluorescence imaging, single point, set 5. Purified SirT5, succinyl-peptide AMC, trypsin-coupled fluorescence. 330,000 compounds, 1.1% hits. inhibition, % at 15 µM. AID 652115, 2013; in the data active = inhibition above about 15%; inconclusive = no clear call, values can overlap the other calls
Target sequence (Q9NXA8 whole entry, looked up): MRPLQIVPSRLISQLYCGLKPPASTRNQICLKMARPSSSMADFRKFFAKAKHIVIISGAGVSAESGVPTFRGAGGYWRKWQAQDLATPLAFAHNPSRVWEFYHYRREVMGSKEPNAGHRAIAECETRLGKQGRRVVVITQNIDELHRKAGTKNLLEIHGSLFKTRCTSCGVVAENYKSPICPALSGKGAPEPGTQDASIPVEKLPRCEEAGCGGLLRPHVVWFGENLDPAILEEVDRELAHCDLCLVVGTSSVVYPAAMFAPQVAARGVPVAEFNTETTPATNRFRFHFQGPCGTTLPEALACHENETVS
Numbers without * were called inactive; ? = inconclusive; . = not tested or not shown; ! = not active in a repeat. Rows were chosen to be rich in hits. Some 2.8% of all compounds tested hit in one or more screens of this group.

SMILES	E-selectin induc	DENV2 CPE	SIRT5 block
COC(=O)C[C@H]1C[C@H]2c3cc(NS(C)(=O)=O)ccc3O[C@H]2[C@H](CO)O1	1	0	-4
C[C@H](CO)N1C[C@H](C)[C@@H](CN(C)Cc2ccncc2)Oc2ncc(C#Cc3ccncc3)cc2C1=O	0	.	.
O=C(Nc1cc(F)ccc1F)N1C[C@@H]2[C@H](c3ccccc31)[C@H](CO)N2CC1CCCC1	-1	-3	-5
C[C@@H]1CN([C@H](C)CO)C(=O)c2cc(NS(=O)(=O)c3ccc(F)cc3)ccc2O[C@H]1CN(C)S(C)(=O)=O	6	.	.
O=C(C1CC1)N1CCCCN2[C@H](CO)[C@H](c3ccc(C#CC4(O)CCCC4)cc3)[C@H]2C1	.	-2	-1
O=C(NCCOc1ccc(Cl)cc1)C1CCCCC1	1	-3	-2
CCCNC(=O)N1[C@@H]2c3ccc(-c4ccccc4OC)c(=O)n3C[C@H]1[C@H](CO)[C@H]2C(=O)NCC	0	17	-28
COc1cc(CCCN[C@H](CN)Cc2ccccc2)cc(OC)c1OC	0	.	.
COc1cc(C2Nc3ccccc3C(=O)N2NS(C)(=O)=O)c([N+](=O)[O-])cc1OC (stereo unspecified)	0	-2	-1
O=C(Cc1ccccc1)N1CC[C@@H]2[C@H]1c1cc(-c3ccccc3)ccc1N[C@@H]2CO	-1	-10	2
O=C(C[C@@H]1C[C@H]2c3cc(NC(=O)c4ccc5c(c4)OCO5)ccc3O[C@H]2[C@H](CO)O1)NCc1ccc(Oc2ccccc2)cc1	1	7	22*
COc1cccc(NC(=O)C[C@@H]2CC[C@@H]3[C@H](COc4ccc(NC(C)=O)cc4C(=O)N3C)O2)c1	0	-5	2
CO[C@H]1CC[C@H]2CCN(C)C(=O)[C@H](C)[C@@H](OC)CN(C)C(=O)c3cccc(C#N)c3OC[C@H]1O2	0	3	0
C[C@H]1CN([C@@H](C)CO)C(=O)Cc2cc(NS(=O)(=O)c3cn(C)cn3)ccc2O[C@@H]1CN(C)C(=O)Nc1ccccc1	0	-11	-8
Cc1ccc(S(=O)(=O)N2CCC(C(=O)NCc3cccnc3)CC2)cc1	.	-1	-1
COC(=O)C1=C(C(=O)OC)[C@@H]2Nc3ccccc3[C@@]23C[C@@H](C(=O)OC)N(C(=O)CC(C)C)C3=N1	0	-19	21*
COc1ccc(NC(=O)N(C)C[C@H]2OCCCC[C@@H](C)Oc3ccc(NC(=O)Nc4ccc(F)cc4)cc3C(=O)N([C@@H](C)CO)C[C@H]2C)cc1	0	9	0
O=C(NCC[C@@H]1CC[C@H](NC(=O)c2ccccc2F)[C@@H](CO)O1)c1ccc2c(c1)OCO2	-1	?	16*
C[C@@H]1CCCCO[C@H](CN(C)C(=O)Nc2cccc3ccccc23)[C@@H](C)CN([C@H](C)CO)C(=O)c2cc(NC(=O)Nc3ccc(F)cc3)ccc2O1	0	-5	6
C[C@H](CO)N1C[C@H](C)[C@@H](CN(C)CC2CCCC2)Oc2cc(C3=CCCCC3)ccc2S1(=O)=O	0	3	2
C/C=C/c1ccc2c(c1)O[C@H](CN(C)Cc1ccc(C(=O)O)cc1)[C@H](C)CN([C@@H](C)CO)S2(=O)=O	0	.	0
C[C@H]1CN([C@@H](C)CO)C(=O)c2cccc(NC(=O)C3CCCCC3)c2O[C@H]1CN(C)C(=O)Nc1ccc(C(F)(F)F)cc1	0	27*	8
COc1cccc(S(=O)(=O)N2CC[C@@H]3[C@H](CO)Nc4ccc(C#Cc5ccccc5)cc4[C@@H]32)c1	1	14	4
C[C@H](CO)N1C[C@H](C)[C@@H](CN(C)C(=O)Nc2ccc(F)cc2)Oc2c(NC(=O)c3cnccn3)cccc2C1=O	-2	?	1
NC(=O)C1CCN(CC(O)COc2ccc(-c3ccccc3)cc2)CC1 (stereo unspecified)	.	50*	-2
SMILES	E-selectin induc	DENV2 CPE	SIRT5 block
COCC(=O)N1CCCCN2[C@H](CO)[C@@H](c3ccc(C#Cc4cccnc4)cc3)[C@H]2C1	0	32*	0
COc1ccc(S(=O)(=O)N(C)C[C@@H]2OCCCC[C@@H](C)Oc3ccc(NC(=O)c4ccccc4)cc3C(=O)N([C@H](C)CO)C[C@H]2C)cc1	0	4	5
O=C(Nc1ccc(F)cc1)N1CCCCN2[C@H](CO)[C@@H](c3ccc(C4=CCCCC4)cc3)[C@H]2C1	0	29*	2
COc1ccc2oc(=Nc3cc(F)ccc3F)c(C(N)=O)cc2c1	1	-3	-1
COc1ccc(S(=O)(=O)N(C)C[C@@H]2Oc3ccc(NS(C)(=O)=O)cc3CC(=O)N([C@H](C)CO)C[C@H]2C)cc1	.	5	4
CO[C@@H](CN(C)C(=O)c1cnccn1)[C@@H](C)CN([C@H](C)CO)S(=O)(=O)c1ccc(C)cc1	0	4	-10
Cc1ccc(Nc2nc(-c3sc(C)nc3C)cs2)cc1	3	-9	-1
C[C@@H]1CN([C@@H](C)CO)C(=O)c2cc(Br)cnc2O[C@H]1CN(C)C(=O)C1CCOCC1	-4	10	-2
O=C(C1CCCC1)N1CC[C@@H]2[C@@H](CO)Nc3ccc(C#Cc4ccc(F)cc4)cc3[C@@H]21	11	4	-13
Cc1ccc(S(=O)(=O)Nc2ccc3c(c2)C(=O)N([C@@H](C)CO)C[C@@H](C)[C@@H](CN(C)S(=O)(=O)c2ccc(F)cc2)OCCCC[C@@H](C)O3)cc1	0	-4	14
COCC(=O)N1CC2(C1)[C@@H](c1ccccc1)[C@@H](CO)N2C(=O)c1ccncc1	0	30*	2
O=C(C[C@H]1CC[C@H](NC(=O)Nc2cc(F)ccc2F)[C@@H](CO)O1)NCc1ccc2c(c1)OCO2	0	6	2
COc1cccc(-c2ccc3c(c2)[C@@H]2[C@@H](CCN2C(=O)c2cccc(F)c2)[C@@H](CO)N3)c1	?	28*	1
COc1ccc2c3c(n(C)c2c1)[C@H](CO)N(C(=O)C1CCCC1)CC31CCN(C(=O)Nc2cccc(F)c2)CC1	0	28*	3
Cc1noc(C)c1NC(=O)Nc1ccc2c(c1)C(=O)N([C@H](C)CO)C[C@H](C)[C@H](CN(C)C(=O)NC1CCCCC1)OCCCC[C@@H](C)O2	0	31*!	-2
Cc1cccc(N=O)n1	0	0	.
COc1cc(/C=C/C(=O)O)cc(S(=O)(=O)Nc2cccc(S(=O)(=O)N3CCOCC3)c2)c1OC	-1	-2	22*
COc1ccccc1-c1ccc([C@@H]2[C@@H]3CN(S(=O)(=O)c4ccc(-c5ccccc5)cc4)C[C@H]2N3)cc1	-1	1	21*
NCCCCCNC(=O)[C@@H]1C[C@@H]2C(=O)N[C@@H](Cc3ccccc3)C(=O)N2[C@@H]1c1cccc(OCCO)c1	.	1	10
CCC(=O)N(C)C[C@@H]1Oc2cc(C3=CCCCC3)ccc2S(=O)(=O)N([C@H](C)CO)C[C@H]1C	-1	.	.
O=C(Nc1ccccc1F)N1CCCCN2[C@H](CO)[C@@H](c3ccc(C#Cc4ccccc4)cc3)[C@@H]2C1	0	21*	6
C[C@H]1CCCCO[C@H](CN(C)CC2CCCCC2)[C@@H](C)CN([C@@H](C)CO)C(=O)c2cc(NS(=O)(=O)c3cccs3)ccc2O1	0	-2	-7
COc1ccc(CN(C)C[C@H]2Oc3c(NC(=O)c4nc5ccccc5s4)cccc3C(=O)N([C@H](C)CO)C[C@@H]2C)cc1	0	24*	3
Cc1c(C(=O)c2ccc(F)cc2F)c2ccccn2c1CCC#N	.	-6	2
COc1ccc(S(=O)(=O)N2CC[C@H]3[C@H](CO)Nc4ccc(C#Cc5ccccc5OC)cc4[C@H]32)cc1	0	-8	.
COc1ccc2c3c(n(C)c2c1)[C@H](CO)N(Cc1ccccc1Cl)CC31CCN(C(=O)CC2CC2)CC1	0	31*	4
